Experimental data taken from ChEMBL document CHEMBL1649230, “Aryl rhodanines specifically inhibit staphylococcal and enterococcal biofilm formation” (Antimicrob Agents Chemother, 2009).

Tested on: Enterococcus faecalis
Assay: Antimicrobial activity against vancomycin-resistant Enterococcus faecalis isolate F177 assessed as inhibition of bacterial biofilm after 18 hrs by broth microdilution method
Type: functional
Procedure, shortened: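 Biofilm MBIC on tissue culture-treated polystyrene 96-well plates. Twofold dilutions, 0.2 to 100 μM final, with 2% DMSO final. Inoculum was an overnight culture diluted 1:100 (~5 × 10^6 cells/well) in 0.5× TSB plus 1% glucose, grown 18 h at 37°C. Wells washed, heat-fixed 60°C 60 min, stained with 0.06% crystal violet, OD600 read. MBIC is the lowest concentration giving ≥80% inhibition versus untreated; geometric mean of ≥3 experiments.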

CCOc1cc(/C=C2\SC(=S)N(c3cccnc3)C2=O)ccc1O gave an MBIC of 19.8 µM.
